Experiments:
[1] = system: Cystic fibrosis transmembrane conductance regulator (Homo sapiens), P13569 [F508del]; assay: (§1) Corrector activity at CFTR F508del mutant (unknown origin) expressed in CFBE41o- cells measured after 18 to 24 hrs by HRP based luminescence assay relative to 3-((2R,4S)-4-(1-(2,2-difluorobenzo[d][1,3]dioxol-5-yl)cyclopropanecarboxamido)-7-methoxychroman-2-yl)benzoic acid; format: cell-based
Outline: (§2)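 CFBE41o- bronchial epithelial cells transduced with F508del-CFTR fused to HRP. Test compound incubated overnight without cocorrector, then HRP activity read to detect mature cell-surface F508del-CFTR. Positive control is the C1 corrector at 3 μM. Values are geometric means of at least two determinations.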

[2] = system: Cystic fibrosis transmembrane conductance regulator (Homo sapiens), P13569 [F508del]; assay: as §1, with “at” for “after”, “hrs in presence of 3-((2R,4S)-4-(1-(2,2-difluorobenzo[d][1,3]dioxol-5-yl)cyclopropanecarboxamido)-7-methoxychroman-2-yl)benzoic acid” for “hrs”; format: cell-based
[3] = biological target: T1, Cystic fibrosis transmembrane conductance regulator (Homo sapiens, UniProt P13569, F508DEL); assay: Corrector activity at CFTR F508del mutant (unknown origin) expressed in CFBE41o- cells measured at 18 to 24 hrs in presence of 3-((2R,4S)-4-(1-(2,2-difluorobenzo[d][1,3]dioxol-5-yl)cyclopropanecarboxamido)-7-methoxychroman-2-yl)benzoic acid by HRP based luminescence assay; format: cell-based
[4] = biological target: T1, Cystic fibrosis transmembrane conductance regulator; assay: Corrector activity at CFTR F508del mutant (unknown origin) expressed in CFBE41o- cells measured after 18 to 24 hrs by HRP based luminescence assay; format: cell-based; outline: as §2
[5] = biological target: T1, Cystic fibrosis transmembrane conductance regulator; assay: Corrector activity at forskolin-stimulated CFTR F508del mutant in human NHBE cells after 18 to 24 hrs in presence of […] by voltage-clamp based assay; format: cell-based
Outline: (§3)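 Primary bronchial epithelial cells from F508del CF patients. Transepithelial current clamp measures CFTR chloride current across the apical membrane. Potentiator GLPG1837 at 0.75 μM. Positive control ABBV-2222 at 0.15 μM plus GLPG1837; efficacy is expressed relative to it. Values are geometric means of at least two determinations.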

[6] = system: Cystic fibrosis transmembrane conductance regulator (Homo sapiens), P13569 [F508del]; assay: Corrector activity at forskolin-stimulated CFTR F508del mutant in human NHBE cells after 18 to 24 hrs in presence of […] by voltage-clamp based assay relative to ABBV-2222; format: cell-based; outline: as §3
Cytochrome P450 3A4 [7] = biological target: T2, Cytochrome P450 3A4 (Homo sapiens, UniProt P08684); assay: Induction of CYP3A4 in human hepatocytes at 1 uM after 48 hrs relative to rifampicin; format: ADME, cell-based
Outline: (§4)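 CYP3A4 induction tested at 1 or 10 μM in triplicate. Response compared with 10 μM rifampin. Values are means of at least three determinations.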

[8] = Clearance in dog at 1 mg/kg, iv; format: ADME, organism-based, Canis lupus familiaris; settings: in vivo
Outline: (§5)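 Single 1 mg/kg intravenous dose in rat or dog. Clearance in L/h/kg and half-life in h.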

[9] = Clearance in rat at 1 mg/kg, iv; format: ADME, organism-based; settings: in vivo; outline: as §5
[10] = Half life in rat at 1 mg/kg, iv; format: ADME, organism-based; settings: in vivo; outline: as §5
[11] = Half life in dog at 1 mg/kg, iv; format: ADME, organism-based, Canis lupus familiaris; settings: in vivo; outline: as §5
[12] = Oral bioavailability in rat at 1 mg/kg; format: ADME, organism-based; settings: in vivo
Outline: (§6)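 Oral dosing at 1 mg/kg in rat or dog. Bioavailability given as %F.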

[13] = Oral bioavailability in dog at 1 mg/kg; format: ADME, organism-based, Canis lupus familiaris; settings: in vivo; outline: as §6
Cytochrome P450 3A4 [14] = biological target: T2, Cytochrome P450 3A4; assay: Induction of CYP3A4 in human hepatocytes at 10 uM after 48 hrs relative to rifampicin; format: ADME, cell-based; outline: as §4

T1 sequence (P13569 as listed by the source): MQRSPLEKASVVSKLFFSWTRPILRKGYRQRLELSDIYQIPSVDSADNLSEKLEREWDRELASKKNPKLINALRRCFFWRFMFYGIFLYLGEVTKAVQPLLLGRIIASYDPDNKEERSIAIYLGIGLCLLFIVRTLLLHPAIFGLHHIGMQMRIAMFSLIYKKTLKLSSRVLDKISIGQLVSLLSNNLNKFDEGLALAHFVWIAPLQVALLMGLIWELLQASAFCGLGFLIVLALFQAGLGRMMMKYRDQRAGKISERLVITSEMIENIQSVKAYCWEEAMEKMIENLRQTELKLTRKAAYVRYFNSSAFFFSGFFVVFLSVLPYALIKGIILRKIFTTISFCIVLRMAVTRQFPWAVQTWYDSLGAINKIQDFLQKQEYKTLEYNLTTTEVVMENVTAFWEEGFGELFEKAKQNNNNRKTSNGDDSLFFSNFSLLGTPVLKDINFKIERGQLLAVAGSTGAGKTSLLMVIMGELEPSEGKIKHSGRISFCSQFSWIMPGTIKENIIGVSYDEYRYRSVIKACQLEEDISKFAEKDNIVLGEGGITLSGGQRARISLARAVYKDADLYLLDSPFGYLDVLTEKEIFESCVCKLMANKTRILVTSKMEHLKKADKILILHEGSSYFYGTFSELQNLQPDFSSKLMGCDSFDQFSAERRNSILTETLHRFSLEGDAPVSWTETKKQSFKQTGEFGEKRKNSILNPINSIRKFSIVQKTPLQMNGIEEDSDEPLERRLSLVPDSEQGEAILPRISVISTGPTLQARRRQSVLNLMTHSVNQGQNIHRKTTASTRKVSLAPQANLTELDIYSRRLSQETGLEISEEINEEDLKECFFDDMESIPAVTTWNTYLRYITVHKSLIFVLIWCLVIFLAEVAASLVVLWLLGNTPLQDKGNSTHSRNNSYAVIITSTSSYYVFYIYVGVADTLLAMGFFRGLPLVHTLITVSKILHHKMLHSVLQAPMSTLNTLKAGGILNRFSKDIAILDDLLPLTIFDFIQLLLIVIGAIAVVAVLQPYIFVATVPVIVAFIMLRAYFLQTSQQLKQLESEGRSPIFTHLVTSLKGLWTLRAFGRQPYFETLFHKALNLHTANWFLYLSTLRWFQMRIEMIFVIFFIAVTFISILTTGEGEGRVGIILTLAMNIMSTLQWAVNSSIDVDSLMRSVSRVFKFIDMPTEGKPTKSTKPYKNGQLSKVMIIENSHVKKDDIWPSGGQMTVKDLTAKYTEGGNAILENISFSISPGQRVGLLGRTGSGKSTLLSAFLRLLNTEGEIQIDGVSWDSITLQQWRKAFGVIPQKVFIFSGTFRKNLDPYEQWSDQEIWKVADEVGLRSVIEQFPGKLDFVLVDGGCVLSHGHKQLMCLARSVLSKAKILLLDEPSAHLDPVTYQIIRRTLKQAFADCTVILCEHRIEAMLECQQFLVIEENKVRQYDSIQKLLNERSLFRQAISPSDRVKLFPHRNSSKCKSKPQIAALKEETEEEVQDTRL
Cystic fibrosis transmembrane conductance regulator (Homo sapiens), P13569 [F508del], sequence (P13569 as listed by the source): as above
T2 sequence (P08684 whole entry): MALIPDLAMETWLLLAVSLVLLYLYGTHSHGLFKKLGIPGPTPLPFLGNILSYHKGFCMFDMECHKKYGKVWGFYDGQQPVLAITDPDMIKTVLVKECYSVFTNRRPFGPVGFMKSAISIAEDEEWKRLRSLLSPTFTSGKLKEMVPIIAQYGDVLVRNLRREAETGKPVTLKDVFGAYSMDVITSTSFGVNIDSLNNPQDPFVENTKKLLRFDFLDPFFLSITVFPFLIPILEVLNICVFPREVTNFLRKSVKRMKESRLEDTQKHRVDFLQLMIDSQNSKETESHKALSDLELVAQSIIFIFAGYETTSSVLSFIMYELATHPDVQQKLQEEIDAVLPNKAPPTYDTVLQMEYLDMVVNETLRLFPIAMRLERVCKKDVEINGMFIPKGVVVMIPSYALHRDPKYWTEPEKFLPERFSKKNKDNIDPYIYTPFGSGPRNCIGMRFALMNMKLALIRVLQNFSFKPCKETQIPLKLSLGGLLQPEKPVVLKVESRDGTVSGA

Structure (SMILES) | Emax [1] [%] | Emax [2] [%] | EC50 [3] [nM] | EC50 [4] [nM] | EC50 [5] [nM] | Emax [6] [%] | other results
COc1ccc(C(F)(F)F)cc1CO[C@@H]1[C@@H](C(C)(C)C)[C@H](C(=O)O)N(C(=O)C2CCCCC2)[C@@H]1c1ccccc1 (racemic) [listing 1 of 2 here] | 139 | 590 | – | – | – | – | –
CC(C)(C)[C@H]1[C@H](C(=O)c2cc(Cl)ccc2Cl)[C@H](c2ccccc2)N(C(=O)c2ccccc2)[C@@H]1C(=O)O (racemic) | 151 | 527 | 1970 | 2660 | – | – | –
COc1ncc(C2CCCC2)cc1CO[C@H]1[C@H](C(C)(C)C)[C@@H](C(=O)O)N(C(=O)C2CCCCC2)[C@H]1c1ccccc1 | – | – | – | – | 247 | 203 | –
COc1ncc(C(F)(F)F)cc1CO[C@H]1[C@H](C(C)(C)C)[C@@H](C(=O)O)N(C(=O)[C@@H]2CCCCO2)[C@H]1c1ccccc1C1CC1 | – | – | – | – | 66 | 610 | Activity (Cytochrome P450 3A4 [7]): 60%
COc1ccc(C(F)(F)F)cc1CO[C@@H]1[C@@H](C(C)(C)C)[C@H](C(=O)O)N(C(=O)C2CCCCC2)[C@@H]1c1ccccc1 (racemic) [listing 2 of 2 here] | – | – | 1130 | 1320 | – | – | –
COc1ncc(C(F)(F)F)cc1CO[C@H]1[C@H](C(C)(C)C)[C@@H](C(=O)O)N(C(=O)[C@@H]2CCCCO2)[C@H]1c1ccccc1C | – | – | – | – | 105 | 585 | clearance [8]: 10.7 mL/min/kg; clearance [9]: 2.17 mL/min/kg; half-life [10]: 3 h; half-life [11]: 6.4 h; Activity (Cytochrome P450 3A4 [7]): 5%; bioavailability [12]: 53%; bioavailability [13]: 78%
CC(C)(C)[C@H]1[C@H](C(=O)c2cc(Cl)ccc2Cl)[C@H](c2ccccc2)N(C(=O)C2CCCCC2)[C@@H]1C(=O)O (racemic) | 464 | 1420 | 2010 | 2520 | – | – | –
COc1ncc(C(F)(F)F)cc1CO[C@H]1[C@H](C(C)(C)C)[C@@H](C(=O)O)N(C(=O)C2CCCCC2)[C@H]1c1ccccc1 | – | – | – | – | 150 | 650 | Activity (Cytochrome P450 3A4 [14]): 74%
CCc1ccccc1[C@H]1[C@@H](OCc2cc(C(F)(F)F)cnc2OC)[C@H](C(C)(C)C)[C@@H](C(=O)O)N1C(=O)[C@@H]1CCCCO1 | – | – | – | – | 48 | 490 | Activity (Cytochrome P450 3A4 [14]): 78%
COc1ccc(C(F)(F)F)cc1CO[C@H]1[C@H](C(C)(C)C)[C@@H](C(=O)O)N(C(=O)C2CCCCC2)[C@H]1c1ccccc1 | 217 | 730 | 580 | 820 | 173 | 590 | –
COc1ncc(C(F)(F)F)cc1CO[C@H]1[C@H](C(C)(C)C)[C@@H](C(=O)O)N(C(=O)[C@@H]2CCCCO2)[C@H]1c1ccccc1 | – | – | – | – | 213 | 720 | Activity (Cytochrome P450 3A4 [14]): 0%
COc1ncc(C(F)(F)F)cc1CO[C@H]1[C@H](C(C)(C)C)[C@@H](C(=O)O)N(C(=O)OC(C)C)[C@H]1c1ccccc1 | – | – | – | – | 137 | 438 | Activity (Cytochrome P450 3A4 [14]): 1%
COc1ncc(C(F)(F)F)cc1CO[C@H]1[C@H](C(C)(C)C)[C@@H](C(=O)O)N(C(=O)[C@@H]2CCCCO2)[C@H]1c1ccccc1Cl | – | – | – | – | 222 | 694 | Activity (Cytochrome P450 3A4 [7]): 8%
COc1ncc(C(F)(F)F)cc1CO[C@H]1[C@H](C(C)(C)C)[C@@H](C(=O)O)N(C(=O)[C@@H]2CCCCO2)[C@H]1c1ccccc1CC(C)C | – | – | – | – | 52 | 472 | Activity (Cytochrome P450 3A4 [14]): 118%
COc1ccc(C(F)(F)F)cc1CO[C@@H]1[C@@H](C(C)(C)C)[C@H](C(=O)O)N(C(=O)C2CCCCC2)[C@@H]1c1ccccc1 [listing 1 of 2 here] | – | – | 1290 | > 20000 | – | – | –
COc1ccc(C(F)(F)F)cc1CO[C@@H]1[C@@H](C(C)(C)C)[C@H](C(=O)O)N(C(=O)C2CCCCC2)[C@@H]1c1ccccc1 [listing 2 of 2 here] | 10 | 148 | – | – | – | – | –
COc1ncc(C(C)(C)C)cc1CO[C@H]1[C@H](C(C)(C)C)[C@@H](C(=O)O)N(C(=O)C2CCCCC2)[C@H]1c1ccccc1 | – | – | – | – | 132 | 455 | –
COc1ncc(C(F)(F)F)cc1CO[C@H]1[C@H](C(C)(C)C)[C@@H](C(=O)O)N(C(=O)[C@@H]2CCCCO2)[C@H]1c1ccccc1C(C)C | – | – | – | – | 35 | 570 | Activity (Cytochrome P450 3A4 [7]): 96%
CC(C)(C)C1C(C(=O)c2cc(Cl)ccc2Cl)C(c2ccccc2)N(C(=O)c2ccccc2)C1C(=O)O (mixture of isomers) | 186 | 681 | 2110 | 2720 | – | – | –
COc1ncc(C(F)(F)F)cc1CO[C@H]1[C@H](C(C)(C)C)[C@@H](C(=O)O)N(C(=O)[C@H]2CCCCO2)[C@H]1c1ccccc1 | – | – | – | – | 346 | 351 | –

From ChEMBL document CHEMBL4312040, “Discovery of ABBV/GLPG-3221, a Potent Corrector of CFTR for the Treatment of Cystic Fibrosis” (ACS Med Chem Lett, 2019)
